A selection: hits, their analogues and other compounds. The true share with any hit is near 1.9%.
NadD inh: inhibitors of S. aureus NadD, primary screen, biochemical, colorimetric, uHTS; purified NadD enzyme, colorimetric absorbance read-out; inhibition, % at 20 µM; hit rate 0.78% among 360,000; in the data active = inhibition above about 26%
Rin1 Abl inh: inhibitors of Rin1-Abl protein binding, primary screen, biochemical, TR-FRET; inhibition, % at 7.35 µM; hit rate 0.4% among 360,000; Tyrosine-protein kinase ABL1 (Homo sapiens) + Ras and Rab interactor 1 (Homo sapiens), …; in the data active = inhibition above about 5%, passing the limit was not always enough
Rpn11 block: Rpn11 (PSMD14) deubiquitinase inhibitors, primary screen, biochemical, fluorescence polarization, uHTS; human 26S proteasome, Ub4-pepOG fluorescence polarization; 20S core pre-blocked with epoxomicin; inhibition, % at 20 µM; hit rate 0.59% among 360,000; AID 588493, 2011;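 active = inhibition at 20 µM, scaled to each plate's controls, above about 33%, limit read from the data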
ABHD5-PLIN5 inh: ABHD5-PLIN5 interaction inhibitors, primary screen, cell lysate, split luciferase complementation, luminescence; Perilipin-5 (Homo sapiens) + 1-acylglycerol-3-phosphate O-acyltransferase ABHD5 (Homo …; Split G. princeps luciferase complementation, 4 h; inhibition, % at 4 µM; hit rate 0.78% among 360,000; AID 602281, 2012;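 active = inhibition above the mean inhibition across every tested compound plus 3 SD, cut at about 22% in these data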
Target sequence (Q00G26 whole entry, looked up): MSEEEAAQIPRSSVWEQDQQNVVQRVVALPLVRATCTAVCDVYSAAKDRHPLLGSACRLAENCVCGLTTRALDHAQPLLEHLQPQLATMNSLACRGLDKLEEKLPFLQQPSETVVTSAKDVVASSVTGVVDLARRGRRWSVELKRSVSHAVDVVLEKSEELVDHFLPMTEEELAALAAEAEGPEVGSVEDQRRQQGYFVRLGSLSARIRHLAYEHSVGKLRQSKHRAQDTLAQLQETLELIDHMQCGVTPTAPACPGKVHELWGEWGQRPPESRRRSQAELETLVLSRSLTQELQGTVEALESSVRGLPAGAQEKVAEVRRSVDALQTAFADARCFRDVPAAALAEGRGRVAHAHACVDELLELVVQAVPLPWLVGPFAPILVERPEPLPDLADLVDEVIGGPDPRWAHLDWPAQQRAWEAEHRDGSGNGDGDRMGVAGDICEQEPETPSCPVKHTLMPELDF
Target sequence (Q8WTS1 whole entry, looked up): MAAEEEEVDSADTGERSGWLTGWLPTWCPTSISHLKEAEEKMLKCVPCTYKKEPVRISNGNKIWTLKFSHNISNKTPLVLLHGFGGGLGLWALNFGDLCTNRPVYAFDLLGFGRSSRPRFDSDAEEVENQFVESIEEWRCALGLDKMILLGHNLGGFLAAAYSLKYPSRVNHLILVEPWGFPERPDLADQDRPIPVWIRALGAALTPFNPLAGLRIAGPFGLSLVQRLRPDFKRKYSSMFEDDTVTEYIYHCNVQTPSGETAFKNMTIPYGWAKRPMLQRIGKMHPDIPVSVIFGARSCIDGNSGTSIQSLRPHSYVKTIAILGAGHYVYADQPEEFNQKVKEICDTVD
XiGFP reactiv: activators of inactive X chromosome reactivation, primary screen, imaging, XiGFP fibroblasts, GFP high-content imaging, set 2; activation, % at 7.58 µM; AID 743238, 2013; hit rate 0.055% among 360,000; XiGFP mouse fibroblasts, % GFP-positive cells imaging, 3 d; cells co-treated with 5-aza-dC sensitizer; scaled so ellipticine positive control = 100%;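 active = mean normalized replicate activation at least 10% and every replicate at or above 10%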
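Assay system – SV40-immortalized XiGFP fibroblast cells, line 68-5-11 · Buffer or medium – DMEM supplemented with 5-aza-dC as sensitizing agent · Dosing – one concentration, pinned · Benchmarks – positive control ellipticine, 6 µM final · Times – 3 days compound exposure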
Rin1-Abl confirm: Rin1-Abl binding inhibitor retest, confirmation, biochemical, TR-FRET | shares compounds with Rin1 Abl inh | purified proteins | inhibition, % at 7.35 µM | hit rate 49% among 1,300
GFP quench: GFP fluorescence inhibitors and quenchers, artefact control for Rin1-Abl interaction inhibitor project, biochemical | hit rate 8.5% among 1,300 | inhibitors/quenchers counterscreen | inhibition, % at 6.75 µM | shares compounds with Rin1 Abl inh;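 note: ABL1-eGFP fusion protein alone without its partner RIN1-SBP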
GFP quench DR: GFP fluorescence inhibitors and quenchers, dose response, artefact control for Rin1-Abl interaction inhibitor project, biochemical; 230 tested, under 10 active; IC50, µM; AID 602182, 2012; GFP fluorescence interference/quenching counterscreen; shares compounds with Rin1 Abl inh; call rule not given here;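 note: ABL1-eGFP fusion protein alone without its RIN1 binding partner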
Numbers stand for hits; . = inactive; / = no result given. Cut-off read from the data, not from the text of the source, unless noted: active = inhibition above about 6.5%; inactive = the rest.

SMILES	NadD inh	Rin1 Abl inh	Rpn11 block	ABHD5-PLIN5 inh	XiGFP reactiv	Rin1-Abl confirm	GFP quench	others
CCOC(=O)c1sc(NC(=O)CSc2n[nH]c(-c3ccccc3)n2)c(C#N)c1C	.	.	.	.	/	/	/
O=C1N[C@H](c2ccccc2)COCc2cn(nn2)CC[C@H]1Cc1ccc(Cl)cc1	/	/	/	/	.	/	/
Nc1nc(-c2ccc([N+](=O)[O-])cc2)cc(=O)[nH]1	.	13	.	.	.	11	.
O=c1cc(-c2ccc(O)c(O)c2)oc2cc(O)c(C3OC(CO)C(O)C(O)C3O)c(O)c12 (stereo not drawn)	.	27	.	.	/	33	8.9
COc1ccc(OC)c(/C=N/NC(=O)c2cccc3ccccc23)c1	.	6.9	.	.	.	.	.
CCC(C)NS(=O)(=O)c1ccc(S(=O)(=O)N(CC(=O)Nc2ccccc2)Cc2ccco2)cc1 (stereo not drawn)	.	4.8	.	.	/	.	.
Cc1cc(-c2ccccc2)nc(N/N=C/c2ccccc2)n1	.	.	.	.	.	/	/
C[C@@H]1CN([C@H](C)CO)C(=O)Cc2cc(NC(=O)Nc3cccc4ccccc34)ccc2O[C@@H]1CN(C)S(=O)(=O)c1ccc(Cl)cc1	/	/	/	/	.	/	/
CO[C@H]1CN(C)C(=O)c2ccc(NC(=O)C3CC3)cc2OC[C@H](C)N(C(=O)C2CCCCC2)C[C@@H]1C	/	/	/	/	.	/	/
C[C@@H]1CCCCO[C@@H](CN(C)C(=O)Nc2cccc3ccccc23)[C@@H](C)CN([C@@H](C)CO)C(=O)c2cc(NC(=O)Cc3ccccc3)ccc2O1	/	/	/	/	.	/	/
COc1ccc(Nc2nc(-c3ccc(OC)cc3)c(CCC(=O)O)s2)cc1	.	.	.	.	.	/	/
O=c1cc2c(=O)oc3cc(O)c(O)oc3c2c(O)c1O	.	56	.	.	.	51	34
COc1ccc(/C=N/NC(=O)Cn2c(Cc3ccc(OC)c(OC)c3)nc3ccccc32)cc1	.	14	.	.	.	19	.	GFP quench DR=.
CC1CCN(C2=NC(=O)/C(=C/c3ccccc3F)S2)CC1	.	.	.	.	.	/	/
Cc1cccc(C(=O)N2CCc3ccccc3C2)c1[N+](=O)[O-]	.	.	.	.	.	/	/
CCOC(=O)CCCCCC(=O)Nc1ccc2c(c1)C(=O)N([C@@H](C)CO)C[C@@H](C)[C@H](CN(C)S(=O)(=O)c1cccs1)OCCCC[C@H](C)O2	.	8.2	.	.	.	.	.
CCS(=O)(=O)N1CC(=O)N2[C@H](C1)[C@H](c1ccc(C#Cc3cccc(F)c3)cc1)[C@@H]2CO	/	/	/	/	.	/	/
COC(=O)c1sccc1NC(=O)COc1ccccc1Cl	.	7.4	.	.	.	.	.
COCCn1c(SCC(=O)Nc2ccc3c(c2)OCCO3)nnc1-c1c[nH]c2ccccc12	.	.	.	.	/	/	/
CCOC(=O)C1CCCN(C(=O)c2cn(C)c(=O)c3cc(OC)c(OC)cc23)C1 (stereo not drawn)	.	25	.	.	/	32	.	GFP quench DR=.
CCOc1ncccc1C(=O)OC(C)C(=O)Nc1ccc(Cl)cn1 (stereo not drawn)	.	8.2	.	.	.	.	.
Cc1ccc(NC(=O)CSc2nnc3n2CCCCC3)cc1	.	6.0	.	.	.	.	.
COCCNC(=O)c1cc(-c2ccccn2)nc2ccc(S(=O)(=O)N3CCC(C)CC3)cc12	.	17	.	.	.	.	.
CCOC(=O)c1c(C)n(C(=O)c2ccco2)c(=O)n1C(=O)c1ccco1	.	36	.	.	/	35	.	GFP quench DR=.
COc1cc(CNCCc2ccc(F)cc2)ccc1OCc1ccc(Cl)nc1	.	12	.	.	/	11	.
SMILES	NadD inh	Rin1 Abl inh	Rpn11 block	ABHD5-PLIN5 inh	XiGFP reactiv	Rin1-Abl confirm	GFP quench	others
C[C@@H]1CCCCO[C@H](CN(C)CC2CCCCC2)[C@H](C)CN([C@H](C)CO)C(=O)c2cc(NS(=O)(=O)c3ccccc3)ccc2O1	/	/	/	/	.	/	/
Cn1c(CCC(=O)Nc2ccc(N3CCOCC3)cc2)nc(=O)c2ccccc21	.	9.6	.	.	/	.	.
O=c1oc2cc(O)c(Cl)cc2c2ccccc12	.	.	.	.	.	/	/
O=C(NNC(=O)c1ccco1)c1cccc(Br)c1	.	.	.	.	.	/	/
COc1ccc(CNC(=O)CCSCc2cccc(Cl)c2)c(OC)c1	.	5.2	.	.	.	.	.
COc1cc2c(C(=O)N3CCN(c4ccccc4F)CC3)cn(C)c(=O)c2cc1OC	.	8.9	.	.	.	12	.
CCCSc1cc(NCCOC(=O)CCC)c([N+](=O)[O-])c2nonc12	.	.	.	.	.	/	/
O=C(Cc1c(F)cccc1Cl)NNC(=O)Nc1ccc2c(c1)OCO2	.	14	.	.	.	.	.
C[C@H](CO)N1C[C@H](C)[C@@H](CN(C)Cc2ccc(-c3ccccc3)cc2)Oc2ccc(NC(=O)Nc3cccc4ccccc34)cc2CC1=O	/	/	/	/	.	/	/
c1ccc(CNc2nc(NCCc3ccncc3)c3sccc3n2)cc1	.	20	.	.	.	10	.
CCS(=O)(=O)Nc1ccc2c(c1)C(=O)N(C)C[C@H](OC)[C@H](C)CN(CC1CCCC1)[C@@H](C)CO2	/	/	/	/	.	/	/
Brc1cc2c(cc1C1Nc3ccccc3C3C=CCC31)OCO2 (stereo not drawn)	.	.	.	.	.	/	/
CCCN1C[C@@H](C)[C@@H](OC)CN(C)C(=O)c2cc(NC(=O)COC)ccc2OC[C@@H]1C	/	/	/	/	.	/	/
C[C@@H]1CN([C@@H](C)CO)C(=O)c2cc(C3=CCCCC3)cnc2O[C@H]1CN(C)S(C)(=O)=O	/	/	/	/	.	/	/
N#C/C(=C\c1cc(O)c(O)c(O)c1)C(N)=O	.	49	.	.	.	49	20
CC(C)NC(=O)N(C)C[C@@H]1Oc2ncc(C#CC3CCCCC3)cc2C(=O)N([C@H](C)CO)C[C@@H]1C	/	/	/	/	.	/	/
CCCC(=O)Nc1ccc2c(c1)C(=O)N(C)C[C@@H](OC)[C@@H](C)CN(C(=O)CC)[C@@H](C)CO2	/	/	/	/	.	/	/
CCOC(=O)Nc1nnc(Cc2ccc(Cl)c(Cl)c2)s1	.	9.3	.	.	.	.	.

Screening data: PubChem BioAssay, several laboratories
